From ChEMBL document CHEMBL3751740, “New MKLP-2 inhibitors in the paprotrain series: Design, synthesis and biological evaluations” (Bioorg Med Chem, 2016)
Activity calls are given as the source filed them. No cut-off for these calls is given here.

Legend:
[1] = species: Ovis aries; test: Inhibition of sheep brain tubulin polymerization by UV spectrophotometric analysis; conditions: concentration not given here
Outline: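 Tubulin purified from sheep brain by two assembly/disassembly cycles, about 2–3 mg/mL in 0.1 M MES, 0.5 mM MgCl2, 1 mM EGTA, 1 mM GTP, pH 6.6. Compound in DMSO added at 0 °C, then moved to a 37 °C thermostated cell. Assembly followed by turbidity at 350 nm for a few min.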

[2] = species: Ovis aries; test: Induction of sheep brain microtubule disassembly by UV spectrophotometric analysis
Outline: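 Sheep brain tubulin, purified by two assembly/disassembly cycles and held in MES buffer with GTP at pH 6.6, was polymerized at 37 °C for 10 min. Compound was then added to the MTs at 0 °C and depolymerization was followed over the next few minutes by turbidity at 350 nm.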

[3] = system: KB; test: Growth inhibition of human KB cells at 10 uM after 72 hrs by MTS assay; assay type: functional; conditions: read-out: GI
Outline: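 KB cells were grown in DMEM with 25 mM glucose and 10% FCS at 37 °C, 5% CO2, and seeded at 500 cells/well. 24 h later, compound in DMSO (1% final) was added at 10 µM or 1 µM for 72 h; controls received DMSO alone. Runs were in duplicate. Viable cells were read with MTS at 490 nm.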

[4] = system: K562; test: Growth inhibition of human K562 cells incubated for 4 days by WST-1 assay; assay type: functional; conditions: K562, 96 h
Outline: (§1)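 Cells were kept at 37 °C under 5% CO2 and plated on day 0 at 500–5000 cells/well. On day 1 they received ten concentrations from 0.0025 to 50 µM (final), in triplicate. On day 4 WST-1 was added, followed by 30 min–4 h incubation and absorbance at 450 nm. GI50 is the concentration killing 50% of cells.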

[5] = system: A549; test: Growth inhibition of human A549 cells incubated for 4 days by WST-1 assay; assay type: functional; conditions: A549, 96 h; outline: as §1
[6] = system: NCI-H460; test: Growth inhibition of human NCI-H460 cells incubated for 4 days by WST-1 assay; assay type: functional; conditions: NCI-H460, 96 h; outline: as §1
[7] = system: MDA-MB-231; test: Growth inhibition of human MDA-MB-231 cells incubated for 4 days by WST-1 assay; assay type: functional; conditions: MDA-MB-231, 96 h; outline: as §1
[8] = system: MCF7; test: Growth inhibition of human MCF7 cells incubated for 4 days by WST-1 assay; assay type: functional; conditions: MCF7, 96 h; outline: as §1
[9] = Growth inhibition of human HCT116 cells incubated for 4 days by WST-1 assay; assay type: functional; conditions: HCT-116, 96 h; outline: as §1
[10] = system: HT-29; test: Growth inhibition of human HT-29 cells incubated for 4 days by WST-1 assay; assay type: functional; conditions: HT-29, 96 h; outline: as §1
[11] = Growth inhibition of human MIAPaCa2 cells incubated for 4 days by WST-1 assay; assay type: functional; conditions: MIA PaCa-2, 96 h; outline: as §1
[12] = Growth inhibition of human PK59 cells incubated for 4 days by WST-1 assay; assay type: functional; conditions: PK-59, 96 h; outline: as §1
[13] = system: HepG2; test: Growth inhibition of human HepG2 cells incubated for 4 days by WST-1 assay; assay type: functional; conditions: HepG2, 96 h; outline: as §1

inhibition [1]: 11%
Activity [2]: inactive
GI50 [4]: 21.6 µM
GI50 [5]: > 50 µM
GI50 [6]: > 50 µM
GI50 [7]: > 50 µM
GI50 [8]: > 50 µM
GI50 [10]: > 50 µM
GI50 [13]: > 50 µM
SMILES: N#C/C(=C\c1cccnc1)c1c[nH]c2ccccc12
inhibition of growth at 10 µM [3]: 27%
IC25 [6]: 18.5 µM
IC25 [8]: 28.6 µM
GI50 [9]: > 50 µM
IC25 [10]: 7.5 µM
GI50 [11]: > 50 µM
GI50 [12]: > 50 µM
